Drawing on ChEMBL document CHEMBL1153722, “Design, synthesis, and characterization of peptide-based rab geranylgeranyl transferase inhibitors” (J Med Chem, 2009), this text covers inhibition for 54 compounds.

The structures appear in SMILES notation. Square brackets hold non-standard residues; d marks the D form. Peptide text beside a SMILES is read from it. * marks the point of attachment. Hydrocinnamoyl = O=C(CCc1ccccc1)*; pNA = O=[N+]([O-])c1ccc(N*)cc1; Undecanoyl = CCCCCCCCCCC(=O)*; pGlu = O=C1CC[C@@H](C(=O)O)N1; Ac6c = NC1(C(=O)O)CCCCC1; Cbz = O=C(OCc1ccccc1)*; NHBn = c1ccc(CN*)cc1; X1 = Fc1ccc(N*)cc1Cl; NHNH2 = NN*; NHOH = ON*

The species entered for the assay is Rattus norvegicus. Description: Inhibition of rat recombinant Rab geranylgeranyltransferase at 100 uM in presence of canine Rab7 and rat REP1 NBD-FPP based continuous fluorimetric assay. Put shortly:
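Continuous fluorometric assay in 96/384-well format: 3 μM Rab7, 3 μM REP1, 9 μM NBD-FPP and 400 nM RabGGTase, with or without inhibitor. […] IC50 was calculated from three independent measurements.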
With `NC(=O)CC[C@H](NC(=O)[C@H](Cc1ccccc1)NC(=O)[C@H](CO)NC(=O)CCc1ccccc1)C(=O)Nc1ccc([N+](=O)[O-])cc1` (Hydrocinnamoyl-Ser-Phe-Gln-pNA), the inhibition amounted to 93%.
As for `CCCCCCCCCCCOc1ccc(C(=O)N[C@@H](Cc2c[nH]cn2)C(=O)N[C@@H](Cc2ccc(O)cc2)C(=O)N[C@@H](Cc2ccccc2)C(N)=O)cc1`, the inhibition came out at 81%.
Regarding `CCCCCCCCCCCOc1ccc(C(=O)N[C@@H](Cc2ccc(O)cc2)C(=O)N[C@@H](Cc2ccc(O)cc2)C(=O)N[C@@H](Cc2c[nH]cn2)C(=O)O)cc1`, the inhibition stood at 102%.
For `COc1ccc(C[C@@H](C(=O)N(C)[C@@H](Cc2ccccc2)C(=O)N2CCC(C(N)=O)CC2)N(C)C(=O)[C@@H](Cc2ccc(O)cc2)NC(=O)OCc2ccc([N+](=O)[O-])cc2)cc1`, the inhibition worked out at 75%.
Consider `CCCCCCCCCCCOc1ccc(C(=O)N[C@@H](Cc2cnc[nH]2)C(=O)N[C@@H](Cc2ccc(O)cc2)C(=O)N[C@@H](Cc2ccccc2)C(=O)NCC(O)CO)cc1` (some centres undefined), for which the inhibition amounted to 93%.
Turning to `CON(C)C(=O)[C@H](CC(C)C)NC(=O)[C@H](CO)NC(=O)[C@H](Cc1ccccc1)NC(=O)/C=C/c1ccc(F)cc1`, the inhibition came to 71%.
Regarding `COC(=O)NNC(=O)[C@H](CCC(=O)O)NC(=O)[C@H](NC(=O)[C@@H]1CCCN1C(=O)c1ccc([N+](=O)[O-])c(NC(C)=O)c1)C(C)C`, the inhibition worked out at 101%.
With `O=C(CNC(=O)[C@H](Cc1c[nH]cn1)NC(=O)OCc1ccccc1)N[C@@H](Cc1ccc(O)cc1)C(=O)NCCCn1ccnc1`, the inhibition is 85%.
Take `CC(C)C[C@H](NC(=O)[C@H](CO)NC(=O)[C@H](Cc1ccccc1)NC(=O)/C=C/c1ccc(F)cc1)C(=O)Nc1nccs1`: the inhibition worked out at 94%.
For the compound `O=C(N[C@@H](Cc1c[nH]cn1)C(=O)N[C@@H](Cc1ccc(O)cc1)C(=O)N[C@@H](Cc1ccccc1)C(=O)O)OCc1ccccc1OCc1ccccc1`, the inhibition came to 15%.
As to `C[C@@H](O)[C@H](NC(=O)/C=C/c1ccccc1)C(=O)N[C@@H](Cc1ccccc1)C(=O)N[C@@H](CCC(N)=O)C(=O)NCCO`, the inhibition came to 118%.
For the compound `CCCCCCCCCCC(=O)N[C@@H](Cc1c[nH]cn1)C(=O)N[C@@H](Cc1ccccc1)C(=O)N[C@@H](Cc1ccc(O)cc1)C(=O)N(C)OC`, the inhibition amounted to 76%.
On to `O=C(N[C@@H](Cc1ccc(O)cc1)C(=O)N[C@@H](Cc1ccc(O)cc1)C(=O)N[C@@H](Cc1ccc(O)cc1)C(=O)Nc1nccs1)c1ccc(F)cc1F`, for which the inhibition worked out at 78%.
As to `O=C(/C=C/c1ccc(F)cc1)N[C@@H](CO)C(=O)N[C@@H](Cc1ccccc1)C(=O)N[C@@H](CO)C(=O)Nc1ccccc1`, the inhibition turned out to be 73%.
On to `CCCCCCCCCCCCCC(=O)OC[C@H](NC(=O)[C@@H]1CCCN1C(=O)[C@H](CCC(N)=O)NC(=O)c1coc(-c2ccccc2)n1)C(=O)O`, for which the inhibition worked out at 36%.
Under `CCCCCCCCCCC(=O)N[C@@H](Cc1c[nH]cn1)C(=O)N[C@@H](Cc1c[nH]cn1)C(=O)N[C@@H](Cc1ccc(O)cc1)C(=O)OC` (Undecanoyl-His-His-Tyr-OMe) stands 64%.
For the compound `COC(=O)[C@H](Cc1ccccc1)NC(=O)[C@H](Cc1ccccc1)NC(=O)[C@H](CC(C)C)NC(=O)/C=C/c1ccccc1`, the inhibition was -2%.
On to `CCCCCCCCCCOc1ccc(C(=O)N[C@@H](Cc2c[nH]c3ccccc23)C(=O)N[C@@H](Cc2c[nH]cn2)C(=O)N[C@@H](Cc2c[nH]cn2)C(=O)OC)cc1`, for which the inhibition is 56%.
Turning to `C=CCCCCCCCCCOC(=O)[C@H](CO)NC(=O)[C@H](Cc1ccccc1)NC(=O)[C@H](CO)NC(=O)/C=C/c1ccc(F)cc1`, the inhibition came to 87%.
Take `O=C(/C=C/c1ccc(F)cc1)N[C@@H](CO)C(=O)N[C@@H](Cc1ccccc1)C(=O)N[C@@H](CO)C(=O)N1CCOCC1`: the inhibition was found to be 75%.
On to `C[C@@H](O)[C@H](NC(=O)/C=C/c1ccccc1)C(=O)N[C@@H](Cc1ccccc1)C(=O)N[C@@H](CCC(N)=O)C(=O)Nc1cccc(Br)n1`, for which the inhibition was found to be 83%.
For `O=C(N[C@@H](Cc1ccccc1)C(=O)N[C@@H](Cc1ccccc1)C(=O)N[C@@H](Cc1ccc(O)cc1)C(=O)O)OCc1ccccc1` (Cbz-Phe-Phe-Tyr-OH) the value was 9%; for `CC(C)C[C@H](NC(=O)[C@H](COC(C)(C)C)NC(=O)[C@H](Cc1ccccc1)NC(=O)CCc1ccccc1)C(=O)OCCCl`, 109%; for `CC(C)C[C@H](NC(=O)[C@@H]1CCC(=O)N1)C(=O)N[C@@H](CCCCN)C(=O)NC1(C(=O)Nc2ccc(F)c(Cl)c2)CCCCC1` ([pGlu]LK[Ac6c]-X1), 105%.
As to `CC(C)C[C@H](NC(=O)[C@H](CO)NC(=O)[C@H](Cc1ccccc1)NC(=O)CCc1ccccc1)C(=O)OCCCl`, the inhibition turned out to be 97%.
For `O=C(CNC(=O)[C@@H]1CCCN1C(=O)c1coc(-c2ccccc2)n1)N[C@@H](Cc1ccccc1)C(=O)Nc1ccc(F)cc1F` the value was 89%.
Under `CCCCCc1ccc(CCC(=O)N[C@H](Cc2ccc(O)cc2)C(=O)N[C@@H](Cc2ccccc2)C(=O)N[C@@H](Cc2ccc(O)cc2)C(=O)O)cc1` stands 2%.
Regarding `C[C@H](NC(=O)[C@@H](NC(=O)c1ccc(-c2ccccc2)cc1)[C@@H](C)O)C(=O)N[C@@H](CCC(N)=O)C(=O)NNc1ccccc1`, the inhibition amounted to 96%.
Regarding `NC(=O)CC[C@H](NC(=O)[C@H](Cc1ccccc1)NC(=O)[C@H](CO)NC(=O)CCc1ccccc1)C(=O)NCc1ccccc1` (Hydrocinnamoyl-Ser-Phe-Gln-NHBn), the inhibition amounted to 87%.
`C[C@@H](O)[C@H](NC(=O)/C=C/c1ccccc1)C(=O)N[C@@H](Cc1ccccc1)C(=O)N[C@@H](CCC(N)=O)C(=O)O`: the inhibition is 83%.
For the compound `CC(C)C[C@H](NC(=O)[C@H](CO)NC(=O)[C@H](Cc1ccccc1)NC(=O)c1ccc(-c2ccccc2)cc1)C(=O)OCCCl`, the inhibition is 53%.
With `C=CCCCCCCCCCOC(=O)[C@H](CO)NC(=O)[C@H](Cc1ccccc1)NC(=O)[C@H](CO)NC(=O)CCc1ccccc1`, the inhibition was determined as 84%.
On to `CCCCCCCCCCC(=O)N[C@@H](Cc1ccc(O)cc1)C(=O)N[C@@H](Cc1c[nH]cn1)C(=O)N[C@@H](Cc1c[nH]cn1)C(=O)NO` (Undecanoyl-Tyr-His-His-{NHOH}), for which the inhibition is 84%.
For the compound `CCCCCCCCCCC(=O)N[C@@H](Cc1ccc(O)cc1)C(=O)N[C@@H](Cc1c[nH]cn1)C(=O)N[C@@H](Cc1ccc(O)cc1)C(=O)NO` (Undecanoyl-Tyr-His-Tyr-{NHOH}), the inhibition is 88%.
Consider `CCCCCCCCCCC(=O)N[C@@H](Cc1ccc(O)cc1)C(=O)N[C@@H](Cc1c[nH]cn1)C(=O)N[C@@H](Cc1c[nH]cn1)C(=O)Nc1ccccn1`, for which the inhibition came out at 64%.
For `O=C(CNC(=O)[C@H](Cc1ccc(O)cc1)NC(=O)c1coc(-c2ccccc2)n1)N[C@@H](Cc1c[nH]c2ccccc12)C(=O)O` the value was 59%; for `CC[C@H](C)[C@H](NC(=O)/C=C/c1ccc(F)cc1)C(=O)N[C@@H](C)C(=O)N[C@@H](CCC(N)=O)C(=O)Nc1ccc(F)c(Cl)c1`, 46%; for `NCCCCNC(=O)[C@H](Cc1ccc(O)cc1)NC(=O)[C@H](Cc1ccc(O)cc1)NC(=O)[C@H](Cc1ccc(O)cc1)NC(=O)c1ccc(F)cc1F`, 61%.
Consider `C=CCCCOC(=O)[C@H](CCC(N)=O)NC(=O)[C@H](Cc1ccccc1)NC(=O)[C@@H](NC(=O)/C=C/c1ccccc1)[C@@H](C)O`, for which the inhibition amounted to 102%.
`NC(=O)CC[C@H](NC(=O)[C@H](Cc1ccccc1)NC(=O)CNC(=O)CCc1ccccc1)C(=O)O` (Hydrocinnamoyl-Gly-Phe-Gln-OH): the inhibition was 94%.
With `O=C(CNC(=O)[C@H](Cc1ccc(O)cc1)NC(=O)c1ccc(F)cc1F)N[C@@H](Cc1ccc(O)cc1)C(=O)O`, the inhibition was 90%.
For `O=C(N[C@@H](Cc1cnc[nH]1)C(=O)N[C@@H](Cc1ccccc1)C(=O)N[C@@H](Cc1ccc(O)cc1)C(=O)O)OCc1ccc([N+](=O)[O-])cc1` the value was 61%.
Regarding `CCCCCCCCCCCOc1ccc(C(=O)N[C@@H](Cc2c[nH]cn2)C(=O)N[C@@H](Cc2ccc(O)cc2)C(=O)N[C@@H](Cc2ccccc2)C(=O)N(C)CCc2ccccn2)cc1`, the inhibition amounted to 101%.
Turning to `C[C@@H](O)[C@H](NC(=O)/C=C/c1ccccc1)C(=O)N[C@@H](Cc1ccccc1)C(=O)N[C@@H](CCC(N)=O)C(N)=O`, the inhibition came out at 78%.
On to `CC(C)C[C@H](NC(=O)[C@@H]1CCCN1C(=O)/C=C/c1ccccc1)C(=O)N[C@@H](Cc1ccccc1)C(=O)NC1CCCCC1`, for which the inhibition came to 82%.
On to `CC(C)C[C@H](NC(=O)[C@H](COC(C)(C)C)NC(=O)[C@H](Cc1ccccc1)NC(=O)c1ccc(-c2ccccc2)cc1)C(=O)OCCCl`, for which the inhibition stood at 87%.
As for `CC[C@H](C)[C@H](NC(=O)c1ccc(-c2ccccc2)cc1)C(=O)N[C@@H](C(=O)N[C@@H](CCC(N)=O)C(=O)O)C(C)C`, the inhibition was 77%.
Turning to `CC(C)C[C@H](NC(=O)[C@@H]1CCCN1C(=O)/C=C/c1ccccc1)C(=O)N[C@@H](Cc1ccccc1)C(=O)NCc1ccc(F)cc1F`, the inhibition is 26%.
On to `O=C(N[C@@H](CO)C(=O)N[C@@H](Cc1ccccc1)C(=O)N[C@@H](CO)C(=O)Nc1ccccc1)C(Br)C(Br)c1ccc(F)cc1` (some centres undefined), for which the inhibition was 81%.
Regarding `COc1ccc(NC(=O)[C@H](CCC(N)=O)NC(=O)[C@H](Cc2ccccc2)NC(=O)[C@H](CO)NC(=O)CCc2ccccc2)cc1`, the inhibition was 101%.
Under `CCC/C=C/c1cccc(/C=C/C(=O)N[C@H](Cc2cnc[nH]2)C(=O)N[C@@H](Cc2ccc(O)cc2)C(=O)N[C@@H](Cc2ccccc2)C(=O)O)c1` stands 59%; under `NNC(=O)[C@H](CCC(N)=O)NC(=O)[C@H](Cc1ccccc1)NC(=O)CNC(=O)CCc1ccccc1` (Hydrocinnamoyl-Gly-Phe-Gln-NHNH2), 93%.
`CCCCCCCCCCOc1ccc(C(=O)N[C@@H](Cc2c[nH]cn2)C(=O)N[C@@H](Cc2c[nH]cn2)C(=O)N[C@@H](CO)C(=O)O)cc1`: the inhibition stood at 74%.
As to `COC(=O)[C@H](CC(C)C)NC(=O)[C@H](CO)NC(=O)[C@H](Cc1ccccc1)NC(=O)CCc1ccccc1`, the inhibition came out at 69%.

As a reminder, the inhibition is the relative decrease from the control value, in per cent.
